One block for each compound: values may come before it. Activity calls are given as the source filed them. No cut-off for these calls is given here.
What was measured:
Mus musculus [1] = species: Mus musculus; test: Effect on acetyl-CoA carboxylase phosphorylation in mouse embryonic fibroblasts expressing AMPK-alpha1+/+alpha2+/+ upto 300 uM after 4 hrs by Western blot
HeLa [2] = test: Effect on AMPK activation in HeLa cells at 1 uM after 5 mins by immunoprecipitate kinase assay; type: cell-based
Outline: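 HeLa cells grown in Minimum Essential Eagle's Medium with 10% FBS, NEAA, penicillin and streptomycin. Cells were exposed for 5 min, with or without 1 h pretreatment with STO-609 (10 µg/ml). They were lysed in ice-cold NP-40 buffer, and AMPK activity was measured by immunoprecipitate kinase assay. Means ± SEM of duplicates, representative of 2 or more experiments.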

HeLa [3] = test: Effect on acetyl-CoA carboxylase phosphorylation in HeLa cells at 1 uM after 5 mins by densitometry; type: cell-based
Outline: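 HeLa cells grown in MEM with 10% FBS, NEAA and antibiotics. Cells were exposed for 5 min, with or without 1 h STO-609 (10 µg/ml) pretreatment, then lysed in NP-40 buffer. Lysates (10-30 µg protein) were Western blotted for phospho-ACC with ECL detection, and densitometry was given in arbitrary units. Means ± SEM of duplicates, representative of 2 or more experiments.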

HeLa [4] = test: Reduction of acetyl-CoA carboxylase phosphorylation in HeLa cells at 100 uM after 1 hr in presence of STO-609 by densitometry; type: cell-based
Outline: (§1)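 HeLa cells exposed to 100 µM compound for 1 hr, with or without a 1 hr pretreatment with STO-609 (10 µg/ml). Lysates Western blotted for phospho-ACC, quantified by densitometry in arbitrary units. Means ± SEM of duplicates; 2 or more experiments.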

Hepatocyte = test: Effect on acetyl-CoA carboxylase phosphorylation in wild type AMPK expressing mouse AMPK-alpha1+/+alpha2+/+ primary hepatocytes upto 200 uM after 4 hrs by Western blot; type: cell-based
Outline: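 Primary hepatocytes from AMPKα1+/+α2+/+ mice exposed to compound concentrations up to 200 µM for 4 hr. Lysates immunoblotted with phosphospecific and total ACC antibodies.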

Rattus norvegicus [5] = species: Rattus norvegicus; test: Protection against dephosphorylation of rat AMPK incubated with protein phosphatase 2Calpha at 1 uM in presence of magnesium
Outline: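 Purified rat liver AMPK incubated with recombinant protein phosphatase-2Cα (9 ng) plus 5 mM MgCl2 with or without 1 µM compound; remaining AMPK activity measured. Controls lacked Mg2+ or added 200 µM AMP.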

Mus musculus [6] = species: Mus musculus; test: Effect on acetyl-CoA carboxylase phosphorylation in mouse embryonic fibroblasts expressing AMPK-alpha1+/+alpha2+/+ at 100 uM upto1 hrs by Western blot
HeLa [7] = test: Effect on AMPK activation in HeLa cells at 100 uM after 1 hr by immunoprecipitate kinase assay; type: cell-based
Outline: (§2)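 HeLa cells (MEM, 10% FBS, NEAA, penicillin/streptomycin) given 100 µM compound for 1 hr, with or without STO-609 (10 µg/ml) for 1 hr beforehand. Lysates in ice-cold NP-40 buffer; AMPK activity by immunoprecipitate kinase assay and Thr-172 phosphorylation by Western blot. Means ± SEM of duplicates, representative of 2 or more experiments.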

HeLa [8] = test: Effect on AMPK phosphorylation in HeLa cells at 100 uM after 1 hr by immunoprecipitate kinase assay; type: cell-based
Outline: as §2

Mus musculus [9] = species: Mus musculus; test: Effect on acetyl-CoA carboxylase phosphorylation in LKB1-/-mouse longus muscle tissue at 2 mM uM by Western blot; type: tissue-based
Outline: (§3)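 EDL muscle from fasted LKB1+/+ or muscle-LKB1−/− mice, incubated 1 hr at 37°C in KRB pH 7.4 with 2 mM pyruvate, gassed 95% O2/5% CO2, with 2 mM AICAR. Lysates immunoblotted with phospho-Thr172 AMPK and phospho-ACC antibodies; ECL bands quantified by CCD imaging.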

Mus musculus [10] = species: Mus musculus; test: Effect on acetyl-CoA carboxylase phosphorylation in wild type LKB1+/+ mouse longus muscle tissue at 100 uM by Western blot; type: tissue-based
Outline: (§4)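 Extensor digitorum longus from overnight-fasted LKB1+/+ or muscle-specific LKB1−/− mice, mounted and incubated 1 hr at 37°C in KRB (pH 7.4, 2 mM pyruvate, gassed 95% O2/5% CO2) with compound (stock in DMSO); controls 0.1% DMSO. Muscles snap-frozen; lysates Western blotted for pT172 AMPK and pACC.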

Rattus norvegicus [11] = species: Rattus norvegicus; test: Effect on GST fused rat AMPKalpha1 T172D mutant kinase
Mus musculus [12] = species: Mus musculus; test: Effect on AMPK phosphorylation in wild type LKB1+/+ mouse longus muscle tissue at 100 uM by Western blot; type: tissue-based
Outline: as §4

Mus musculus [13] = species: Mus musculus; test: Effect on AMPK phosphorylation in wild type LKB1+/+ mouse longus muscle tissue at 2 mM uM by Western blot; type: tissue-based
Outline: as §3

HeLa [14] = test: Reduction of AMPK phosphorylation in HeLa cells at 100 uM after 1 hr in presence of STO-609 by immunoprecipitate kinase assay; type: cell-based
Outline: as §2

Mus musculus [15] = species: Mus musculus; test: Effect on acetyl-CoA carboxylase phosphorylation in LKB1-/-mouse longus muscle tissue at 100 uM by Western blot; type: tissue-based
Outline: as §4

[16] = target: 5'-AMP-activated protein kinase catalytic subunit alpha-1 (Rattus norvegicus) (UniProt P54645); test: Activation of rat AMPK alpha-1-alpha-2beta-1-gamma-1 kinase upto 5 uM in presence of saturating concentration of 200 uM AMP
Sequence of 5'-AMP-activated protein kinase catalytic subunit alpha-1 (Rattus norvegicus) (P54645 whole entry, the tested form may be a part): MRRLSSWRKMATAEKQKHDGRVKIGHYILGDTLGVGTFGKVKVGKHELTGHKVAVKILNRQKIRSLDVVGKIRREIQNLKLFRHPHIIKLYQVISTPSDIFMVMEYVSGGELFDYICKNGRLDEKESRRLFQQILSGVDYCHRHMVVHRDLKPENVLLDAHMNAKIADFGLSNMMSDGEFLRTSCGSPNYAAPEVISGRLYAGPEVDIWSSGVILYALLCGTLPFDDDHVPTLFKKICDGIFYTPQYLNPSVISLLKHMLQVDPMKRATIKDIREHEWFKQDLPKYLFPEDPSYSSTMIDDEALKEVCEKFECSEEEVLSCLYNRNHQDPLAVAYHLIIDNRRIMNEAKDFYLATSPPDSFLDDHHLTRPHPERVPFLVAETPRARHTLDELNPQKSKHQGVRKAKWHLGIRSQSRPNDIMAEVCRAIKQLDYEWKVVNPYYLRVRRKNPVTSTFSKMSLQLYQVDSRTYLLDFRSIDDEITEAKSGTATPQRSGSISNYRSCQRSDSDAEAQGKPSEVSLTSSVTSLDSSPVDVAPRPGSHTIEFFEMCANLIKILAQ

Mus musculus [17] = species: Mus musculus; test: Increase in acetyl-CoA carboxylase phosphorylation in TAK1+/+ mouse embryonic fibroblast at 100 uM after 1 hr by densitometry
Outline: (§5)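 TAK1+/+ and TAK1−/− MEFs treated with 100 µM compound for 1 hr; lysates Western blotted and ACC phosphorylation quantified by densitometry in arbitrary units. Means ± SEM of duplicates, representative of 2 or more experiments.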

Mus musculus [18] = species: Mus musculus; test: Effect on acetyl-CoA carboxylase phosphorylation in wild type LKB1+/+ mouse longus muscle tissue at 2 mM uM by Western blot; type: tissue-based
Outline: as §3

Mus musculus [19] = species: Mus musculus; test: Effect on AMPK phosphorylation in LKB1-/- mouse longus muscle tissue at 2 mM uM by Western blot; type: tissue-based
Outline: as §3

Mus musculus [20] = species: Mus musculus; test: Effect on acetyl-CoA carboxylase phosphorylation in mouse embryonic fibroblasts expressing AMPK-alpha1+/+alpha2+/+ at 100 uM after 15 mins by Western blot
[21] = target: Serine/threonine-protein kinase pim-1 (Homo sapiens) (UniProt P11309); test: Inhibition of PIM1 at 10 uM
Sequence of Serine/threonine-protein kinase pim-1 (Homo sapiens) (P11309 whole entry, looked up): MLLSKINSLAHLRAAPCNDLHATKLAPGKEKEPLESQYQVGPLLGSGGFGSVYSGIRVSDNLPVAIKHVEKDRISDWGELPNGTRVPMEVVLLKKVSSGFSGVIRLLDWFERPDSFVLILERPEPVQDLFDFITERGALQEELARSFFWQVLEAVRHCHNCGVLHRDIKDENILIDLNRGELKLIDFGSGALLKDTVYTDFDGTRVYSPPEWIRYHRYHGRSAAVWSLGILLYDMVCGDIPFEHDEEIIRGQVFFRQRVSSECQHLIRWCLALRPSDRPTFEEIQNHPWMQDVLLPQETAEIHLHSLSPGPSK
Outline: (§6)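 Single-concentration selectivity screen at 10 µM across a 76-protein-kinase panel, assayed per earlier methods. Duplicate assays; activity expressed as % of no-compound control ± standard deviation.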

Mus musculus [22] = species: Mus musculus; test: Increase in acetyl-CoA carboxylase phosphorylation in TAK1-/- mouse embryonic fibroblast at 100 uM after 1 hr by densitometry
Outline: as §5

HeLa [23] = test: Effect on AMPK phosphorylation in HeLa cells at 100 uM after 1 hr by immunoprecipitate kinase assay
Rattus norvegicus [24] = species: Rattus norvegicus; test: Effect on interaction between rat GST fused AMPK glycogen binding domain and glycogen at 5 uM
Outline: (§7)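 β1 glycogen-binding domain (residues 65-182) fused to GST, expressed in E. coli BL21 and glutathione-purified. 2 µg incubated with bovine liver glycogen coupled to Sepharose in 50 mM Tris-HCl pH 7.5, 150 mM NaCl with compound. Load, supernatant and pellet anti-GST immunoblotted on infrared imager.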

HeLa [25] = test: Reduction of AMPK activation in HeLa cells at 100 uM after 1 hr in presence of STO-609 by immunoprecipitate kinase assay; type: cell-based
Outline: as §2

Mus musculus [26] = species: Mus musculus; test: Effect on acetyl-CoA carboxylase phosphorylation in mouse embryonic fibroblasts expressing AMPK-alpha1+/+alpha2+/+ upto 300 uM by Western blot
Outline: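 MEFs from AMPKα1+/+/α2+/+ mice (DMEM, 10% FBS, NEAA, 1 mM pyruvate, antibiotics) given compound at graded concentrations up to 300 µM for 1 h. Lysates Western blotted for phospho- and total ACC, quantified by densitometry (arbitrary units). Means ± SEM of duplicates, representative of 2 or more experiments.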

[27] = target: Serine/threonine-protein kinase pim-3 (Homo sapiens) (UniProt Q86V86); test: Inhibition of PIM3 at 10 uM
Outline: as §6

Mus musculus [28] = species: Mus musculus; test: Effect on AMPK phosphorylation in LKB1-/- mouse longus muscle tissue at 100 uM by Western blot; type: tissue-based
Outline: as §4

[29] = target: 5'-AMP-activated protein kinase catalytic subunit alpha-1 (Rattus norvegicus) (UniProt P54645); test: Effect on GST fused rat AMPKalpha1 (1-333) kinase activation in presence of recombinant CaMKKbeta by Western blot
Outline: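 GST fusions of rat AMPKα1 kinase domain, with or without the autoinhibitory region, made in bacteria and glutathione-Sepharose purified. Pre-incubated with MgATP with or without recombinant human CaMKKβ to phosphorylate Thr-172. Activity then measured with or without 1 µM compound, or samples Western blotted with anti-GST and anti-pT172.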

Rattus norvegicus [30] = species: Rattus norvegicus; test: Effect on interaction between rat GST fused AMPK glycogen binding domain and glycogen at 0.5 uM
Outline: as §7

HeLa [31] = test: Effect on acetyl-CoA carboxylase phosphorylation in HeLa cells at 100 uM after 1 hr by densitometry; type: cell-based
Outline: as §1

SMILES: NC(=O)c1ncn([C@@H]2O[C@H](COP(=O)(O)O)[C@@H](O)[C@H]2O)c1N
Activity (Mus musculus [1]): Active

SMILES: CC(O)[C@]1(C)CC[C@H]([C@]2(C)CC[C@@H](C[C@H](O)[C@H](C)[C@H](O)[C@H](C)/C=C/C[C@@H](C)C[C@@H](C)/C(O)=C/C(=O)[C@@H](C)C[C@@H](C)C[C@H](C)CCC(=O)O)O2)O1 (single isomer, unassigned)
Activity (HeLa [2]): Active | Activity (HeLa [3]): Active

Activity (Rattus norvegicus [5]): Active | Activity (Mus musculus [6]): Active | Activity (Rattus norvegicus [11]): inactive | Activity [16]: 1.4 | Activity (Mus musculus [17]): Active | Activity (Mus musculus [20]): Active | inhibition [21]: > 50% | Activity (Mus musculus [22]): Active | Activity (Rattus norvegicus [24]): inactive | Activity (Mus musculus [26]): Active | inhibition [27]: > 50% | Activity [29]: inactive | Activity (Rattus norvegicus [30]): inactive
SMILES: N#Cc1c(O)c2c(-c3ccc(-c4ccccc4O)cc3)csc2[nH]c1=O
Activity (HeLa [4]): Active | Activity (Hepatocyte): Active | Activity (HeLa [7]): Active | Activity (HeLa [8]): Active | Activity (Mus musculus [9]): inactive | Activity (Mus musculus [10]): Active | Activity (Mus musculus [12]): Active | Activity (Mus musculus [13]): Active | Activity (HeLa [14]): Active | Activity (Mus musculus [15]): inactive | Activity (Mus musculus [18]): Active | Activity (Mus musculus [19]): inactive | Activity (HeLa [23]): Active | Activity (HeLa [25]): Active | Activity (Mus musculus [28]): inactive | Activity (HeLa [31]): Active
